Columns and labels:
[1] = target: GABA-A receptor; anion channel (Rattus norvegicus) (UniProt O09028+P15431+P18506+P18508+P19969+P20236+P23574+P23576+P28471+P28473+P30191+P62813+P63079+P63138+Q91ZM7+Q9ES14); test: Binding to GABA-A receptor complex relative to TBPS binding to picrotoxin convulsant site; format: functional
In short: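 Rat brain membranes ([…]) with 2 nM [35S]TBPS in 1 M NaCl, 10 mM Tris/HCl pH 7.4, 120 min at 24 °C; drugs added from methanol (≤0.2%, constant). Filtration read-out, nonspecific binding with 2 mM unlabeled TBPS.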

[2] = target: GABA-A receptor; anion channel; test: Displacement of [3H]flunitrazepam from GABA-A benzodiazepine receptor of rat cortical membranes; format: cell membranes, Membrane
[3] = target: GABA A receptor alpha-6/beta-2/gamma-2 (Rattus norvegicus, UniProt P18508+P30191+P63138); test: Displacement of [3H]-Ro- 15-4513 from alpha-6 beta2 gamma2 subunits of Rat GABA-A receptor expressed in Sf-9 insect cell membranes
Sequence of GABA A receptor alpha-6/beta-2/gamma-2 (P18508 whole entry): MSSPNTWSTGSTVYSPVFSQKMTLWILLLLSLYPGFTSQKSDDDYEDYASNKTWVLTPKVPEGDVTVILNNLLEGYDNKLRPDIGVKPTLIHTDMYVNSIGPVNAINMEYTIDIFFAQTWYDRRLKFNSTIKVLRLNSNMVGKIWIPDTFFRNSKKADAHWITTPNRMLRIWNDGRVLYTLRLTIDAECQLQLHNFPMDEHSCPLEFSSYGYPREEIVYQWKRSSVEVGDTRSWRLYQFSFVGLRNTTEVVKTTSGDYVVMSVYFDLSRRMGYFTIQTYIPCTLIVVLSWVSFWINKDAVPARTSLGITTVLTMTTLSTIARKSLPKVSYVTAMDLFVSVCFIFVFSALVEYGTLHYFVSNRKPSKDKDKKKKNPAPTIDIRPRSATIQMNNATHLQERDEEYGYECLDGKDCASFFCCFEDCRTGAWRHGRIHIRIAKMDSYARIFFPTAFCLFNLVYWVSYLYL
Sequence of GABA A receptor alpha-6/beta-2/gamma-2 (P30191 whole entry): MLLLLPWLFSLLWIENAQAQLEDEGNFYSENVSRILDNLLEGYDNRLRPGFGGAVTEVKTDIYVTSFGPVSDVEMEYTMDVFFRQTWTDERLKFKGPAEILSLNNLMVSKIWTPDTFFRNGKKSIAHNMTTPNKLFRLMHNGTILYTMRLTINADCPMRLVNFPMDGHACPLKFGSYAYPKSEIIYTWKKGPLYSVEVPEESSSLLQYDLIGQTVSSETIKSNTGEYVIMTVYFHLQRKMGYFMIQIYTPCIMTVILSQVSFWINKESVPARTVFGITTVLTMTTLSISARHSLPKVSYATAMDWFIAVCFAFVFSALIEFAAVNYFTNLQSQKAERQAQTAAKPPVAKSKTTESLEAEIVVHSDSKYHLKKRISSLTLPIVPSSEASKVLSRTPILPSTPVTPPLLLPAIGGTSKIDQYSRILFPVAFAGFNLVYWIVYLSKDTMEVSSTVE
Sequence of GABA A receptor alpha-6/beta-2/gamma-2 (P63138 whole entry): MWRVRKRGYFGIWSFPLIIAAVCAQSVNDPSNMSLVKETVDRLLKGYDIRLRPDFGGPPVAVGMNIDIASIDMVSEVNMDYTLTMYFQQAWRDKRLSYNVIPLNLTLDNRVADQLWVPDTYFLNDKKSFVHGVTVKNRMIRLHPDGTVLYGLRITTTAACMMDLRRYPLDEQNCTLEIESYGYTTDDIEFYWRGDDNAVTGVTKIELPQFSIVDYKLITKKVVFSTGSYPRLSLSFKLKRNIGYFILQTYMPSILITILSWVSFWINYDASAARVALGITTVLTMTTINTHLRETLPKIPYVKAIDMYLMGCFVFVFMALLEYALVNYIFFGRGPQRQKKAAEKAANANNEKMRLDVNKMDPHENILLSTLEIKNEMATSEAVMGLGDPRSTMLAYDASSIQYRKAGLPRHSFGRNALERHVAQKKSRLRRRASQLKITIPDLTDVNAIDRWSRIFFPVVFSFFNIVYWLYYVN

[4] = target: GABA-A receptor; alpha-1/beta-2/gamma-2 (Homo sapiens) (UniProt P14867+P47870+P18507); test: In vitro efficacy for GABA-A alpha-1-beta-2-gamma-2 subtype expressed in A293 cells in Cl- current assay; format: functional, cell-based; conditions: Rattus norvegicus; HEK293
In short: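 Stable A293 (human kidney) cells were transfected with α1, β2 and γ2 cDNAs and selected 2 weeks in 1 mg/mL G418; Northern-positive cells were used. Whole-cell patch clamp used a pipette solution of CsCl/EGTA/MgCl2/ATP/Hepes at pH 7.3 and an external normal saline at pH 7.2. GABA with or without drug was applied by U-tube for 10 s. Holding potential was -60 mV, room temperature.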

[5] = target: GABA A receptor alpha-6/beta-2/gamma-2 (Rattus norvegicus) (UniProt P18508+P30191+P63138); test: Displacement of [3H]-Ro- 15-4513 from alpha-6 beta2 gamma2 subunits of Rat GABA-A receptor expressed in Sf-9 insect cell membrane
In short: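 Sf-9 cells co-infected with baculoviruses for α6, β2 and γ2 subunits at an MOI of 3 pfu and harvested at 60 h. Membranes were made by homogenising in normal saline, then spun at 1000g and 40000g. Binding used 6 nM [3H]Ro 15-4513 with varying test ligand concentrations in normal saline, 60 min at 4 °C. Bound label was separated on glass-fibre filters and counted by scintillation.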

SMILES	Ratio [1]	Ki [2]	Ki [3]	Activity [4]	inhibition [5]
O=C1CNc2cccc3c2N1Cc1c(-c2noc(C4CC4)n2)ncn1-3	0.58	19 nM	> 589 nM	0.39	14.7%
O=C1COc2cccc3c2N1Cc1c(-c2noc(C4CC4)n2)ncn1-3	0.35	2 nM	–	–	–
CN1Cc2cccc3c2N(Cc2c(-c4noc(C5CC5)n4)ncn2-3)C1=O	0.08	3.7 nM	> 589 nM	0.5	16.3%
O=C1CCc2cccc3c2N1Cc1c(-c2noc(C4CC4)n2)ncn1-3	0.09	2.6 nM	> 589 nM	0.07	0%
COn1c(=O)n2c3c(cccc31)-n1cnc(-c3noc(C4CC4)n3)c1C2	0.68	7.3 nM	> 589 nM	0.73	36.4%
CC(C)n1c(=O)c2c(-c3noc(C4CC4)n3)ncn2c2ccccc21 [PANADIPLON]	–	–	603 nM	0.04	–
CC(C)(C)OC(=O)N1CC(=O)N2Cc3c(-c4noc(C5CC5)n4)ncn3-c3cccc1c32	0.63	579 nM	> 589 nM	0.6	13.5%
CN(C)C(=O)N1Cc2c(-c3noc(C4CC4)n3)ncn2-c2ccccc21 [PNU-91571]	0.69	–	13.2 nM	0.68	–
O=C1OCc2cccc3c2N1Cc1c(-c2noc(C4CC4)n2)ncn1-3	0.52	21 nM	> 589 nM	0.35	14.3%
CC(C)N1Cc2cccc3c2N(Cc2c(-c4noc(C5CC5)n4)ncn2-3)C1=O	0.41	1.2 nM	> 589 nM	0.65	20.9%
CN1C(=O)CN=C(c2ccccc2)c2cc(Cl)ccc21 [DIAZEPAM]	–	–	–	1	–
O=C1CC(c2ccccc2)c2cccc3c2N1Cc1c(-c2noc(C4CC4)n2)ncn1-3 (stereo unspecified)	0.88	25 nM	> 589 nM	0.88	13.6%
CC1(C)CC(=O)N2Cc3c(-c4noc(C5CC5)n4)ncn3-c3cccc1c32	0.75	9.9 nM	> 589 nM	1.1	35%
O=C1CCC2c3c(-c4noc(C5CC5)n4)ncn3-c3ccccc3N12 (stereo unspecified)	1.15	–	13.2 nM	0.29	–

From ChEMBL document CHEMBL1129735, “High-affinity alpha-aminobutyric acid A/benzodiazepine ligands: synthesis and structure-activity relationship studies of a new series of tetracyclic imidazoquinoxalines” (J Med Chem, 1996)
